For orientation: IC50 means the point on the concentration scale where inhibition reaches its midpoint. Read a high IC50 as weaker potency. By MIC is commonly meant the lowest concentration found to suppress growth. A higher MIC goes with weaker potency. By Ki is commonly meant the equilibrium dissociation constant of an inhibitor or competing ligand from its target. High values mean weaker binding, low ones tighter binding.

The record followed here is ChEMBL document CHEMBL1135792, “Inhibition of the antibacterial target UDP-(3-O-acyl)-N-acetylglucosamine deacetylase (LpxC): isoxazoline zinc amidase inhibitors bearing diverse metal binding groups” (J Med Chem, 2002).

In assay [1] the test system is Escherichia coli. The experiment in a line: Inhibition of Escherichia coli growth in vitro. It is filed as functional.
Assay [2] concerns Escherichia coli. Description: Inhibition of EnvAl Escherichia coli growth in vitro. It is filed as functional.
Assay [3] has as its target T1, UDP-3-O-acyl-N-acetylglucosamine deacetylase (Escherichia coli K-12, UniProt P0A725).
T1 sequence (P0A725 whole entry): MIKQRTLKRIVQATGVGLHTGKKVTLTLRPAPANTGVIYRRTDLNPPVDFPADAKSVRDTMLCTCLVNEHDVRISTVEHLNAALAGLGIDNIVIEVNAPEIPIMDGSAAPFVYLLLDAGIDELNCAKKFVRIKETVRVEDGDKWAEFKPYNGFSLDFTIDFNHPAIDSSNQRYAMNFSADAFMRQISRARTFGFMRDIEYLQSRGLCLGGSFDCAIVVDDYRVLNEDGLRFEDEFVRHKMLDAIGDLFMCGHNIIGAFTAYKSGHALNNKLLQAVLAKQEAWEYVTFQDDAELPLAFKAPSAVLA
Description: Inhibition of Escherichia coli LpxC(UDP-3-O-[R-3-hydroxymyristoyl]-GlcNAc deacetylase. In short, it runs like this: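 Purified E. coli LpxC (2.5 nM) preincubated 30 min on ice with inhibitor (0.1-500 µg/mL) and 1 mg/mL BSA. Stopped with NaOH, substrate and product separated by PEI-cellulose TLC, phosphorimaged. IC50 from eq 1.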

The subject of assay [4] is Escherichia coli. Description: Inhibitory activity measured against Escherichia coli. It is filed as functional.
The test system of assay [5] is Escherichia coli. Description: Antibacterial activity against EnvA1 Escherichia coli. It is filed as functional.
Assay [6] has as its system Escherichia coli. Description: Inhibition of Escherichia coli LpxC in a second order rate constant. The procedure, abridged: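 Purified E. coli LpxC (100 µM) preincubated at 30 °C with inhibitor (0-0.8 mM) in 100 mM bis-Tris pH 7, 12% DMF. Aliquots taken over time, diluted 10-fold into 27 mM UDP-GlcNAc, bis-Tris pH 7, 30 °C. UDP-GlcN read by fluorescamine (ex 395/em 485 nm). Pseudo-first-order kobs fit to exponential decay, then plotted against inhibitor concentration and fit by eq 2.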

Assay [7] relates to Escherichia coli. Description: Antibacterial activity against Escherichia coli.

The structures appear in SMILES notation. ≈ marks a conversion by molar mass, not a printed value. Some results are limits rather than exact numbers.

As for `COc1ccc(C2=NOC(S(N)(=O)=O)C2)cc1` (centres undefined), the zone diameter in assay [1] and in assay [2] was under 6 mm each time. In assay [3], this compound registered an IC50 of over 1200 µM.

`COc1ccc(C2=NO[C@@H](C(=O)NO)C2)cc1`: the zone diameter in assay [1] and in assay [2] was under 6 mm throughout.

Consider `COc1ccc(C2=N[C@@H](C(=O)NO)CO2)cc1`, for which the results for the zone diameter in assay [1] and in assay [2] were 11 mm and 24 mm, respectively. This compound displayed an IC50 in assay [3] of 3 µM.

As to `COc1ccc(C2=NO[C@H](C(=O)NO)C2)cc1`, the zone diameter was under 6 mm in assay [4] and 26 mm in assay [2]. In assay [5], this compound displayed an MIC of 3.9 mg/L (≈ 16.5 µM). Besides, 4.37 µM corresponded to half-maximal inhibition in assay [3] (IC50).

In assay [6], `COc1ccc(C2=NOC([C@H]3CS3)C2)cc1` (some centres undefined) returned a Ki of 800 µM. For the same compound, the zone diameter in assay [1] and in assay [2] was under 6 mm each time.

For `COc1ccc(C2=NOC([C@@H]3CS3)C2)cc1` (some centres undefined), affinity in assay [6] was put at a Ki of 300 µM. In addition, the zone diameter in assay [1] and in assay [2] was under 6 mm in each case.

For `COc1ccc(C2=NOC(C(=O)CS)C2)cc1` (racemic), the zone diameter in assay [1] and in assay [2] was under 6 mm throughout. In assay [3], this compound returned an IC50 of 27 µM.

Consider `COc1ccc(C2=NOC(C(=O)NCO)C2)cc1` (racemic), for which the zone diameter in assay [1] and in assay [2] was under 6 mm each time. Also, the IC50 in assay [3] is over 400 µM.

Consider `COc1ccc(C2=NOC(S(C)(=O)=O)C2)cc1` (racemic), for which the zone diameter in assay [1] and in assay [2] was under 6 mm throughout. This compound gave an IC50 in assay [3] of over 392 µM.

Take `COc1ccc(C2=NOC(P(=O)(O)O)C2)cc1` (racemic): the zone diameter in assay [1] and in assay [2] was under 6 mm each time. This compound also displayed an IC50 in assay [3] of 4 µM.

Consider `COc1ccc(C2=NOC(C(=O)Nc3ccccn3)C2)cc1` (racemic), for which the zone diameter in assay [1] and in assay [2] was under 6 mm each time. The same compound yielded an IC50 in assay [3] of over 336 µM.

Regarding `COc1ccc(C2=NOC(C(=O)NNC=O)C2)cc1` (racemic), the zone diameter in assay [1] and in assay [2] was under 6 mm each time. For the same compound, the midpoint of inhibition in assay [3], the IC50, lay at 400 µM.

For `COc1ccc(C2=NOC(C(=O)CSC(C)=O)C2)cc1` (racemic), the zone diameter in assay [1] and in assay [2] was under 6 mm each time. For the same compound, the IC50 in assay [3] amounted to 12 µM.

As for `COc1ccc(C2=NOC(C(=O)NN)C2)cc1` (racemic), the zone diameter in assay [1] and in assay [2] was under 6 mm each time. Besides, the IC50 in assay [3] is over 425 µM.

Turning to `COc1ccc(C2=NOC(P(C)(=O)O)C2)cc1` (racemic), the zone diameter in assay [1] and in assay [2] was under 6 mm each time. Moreover, the half-maximal inhibitory concentration (IC50) in assay [3] stood at 170 µM.

Take `COc1ccc(C2=NOC(C(=O)NO)C2)cc1` (racemic): the zone diameter in assay [1] was under 6 mm; in assay [2], 21 mm. Moreover, in assay [3], the IC50 stood at 13 µM.

On to `COc1ccc(C2=NOC(CS)C2)cc1` (racemic), for which the zone diameter in assay [1] and in assay [2] was under 6 mm each time. Further, half-maximal inhibition in assay [3] (IC50) was put at 22 µM.

For `COc1ccc(C2=NOC(C(=O)O)C2)cc1` (racemic), the zone diameter in assay [1] and in assay [2] was under 6 mm in each case. For the same compound, the IC50 in assay [3] is over 450 µM.

For the compound `COc1ccc(C2=NOC(C(=O)Nc3nccs3)C2)cc1` (racemic), the zone diameter in assay [1] and in assay [2] was under 6 mm in each case. This compound yielded an IC50 in assay [3] of over 392 µM.

In the case of `COc1ccc(C2=NO[C@@H]([C@@H](O)CS)C2)cc1` (relative stereo), the zone diameter in assay [1] and in assay [2] was under 6 mm each time. In assay [3], this compound registered an IC50 of over 400 µM.

For the compound `COc1ccc(C2=NO[C@@H]([C@H](O)CS)C2)cc1` (relative stereo), the zone diameter in assay [1] and in assay [2] was under 6 mm in each case. In assay [3], this compound displayed an IC50 of over 400 µM.

With `CO[C@H]1/C=C/O[C@@]2(C)Oc3c(C)c(O)c4c(O)c(c(/C=N/N5CCN(C)CC5)c(O)c4c3C2=O)NC(=O)/C(C)=C\C=C\[C@H](C)[C@H](O)[C@@H](C)[C@@H](O)[C@@H](C)[C@H](OC(C)=O)[C@@H]1C` [RIFAMPIN], the MIC in assay [7] was 2 mg/L (≈ 2.43 µM).
